Assay results published in ChEMBL document CHEMBL4673301, “Design, synthesis, and anti-proliferative evaluation of new quinazolin-4(3H)-ones as potential VEGFR-2 inhibitors” (Bioorg Med Chem, 2021).

Test system: HCT-116
Test: Potency index, ratio of IC50 of sorafenib to IC50 of compound for antiproliferative activity against human HCT-116 cells assessed as reduction in cell viability incubated for 24 hrs by MTT assay
Assay type: functional
Settings: not given

Structure (SMILES)	Ratio IC50
C/C(=N\NC(=O)c1cc([N+](=O)[O-])ccc1Cl)c1ccc(NC(=O)CSc2nc3ccccc3c(=O)n2-c2ccc(C)cc2)cc1	5.59

Test system: HepG2
Test: Potency index, ratio of IC50 of sorafenib to IC50 of compound for antiproliferative activity against human HepG2 cells assessed as reduction in cell viability incubated for 24 hrs by MTT assay
Assay type: functional
Settings: not given

Structure (SMILES)	Ratio IC50
C/C(=N\NC(=O)c1cc([N+](=O)[O-])ccc1Cl)c1ccc(NC(=O)CSc2nc3ccccc3c(=O)n2-c2ccc(C)cc2)cc1	3.88

Test system: MCF7
Test: Antiproliferative activity against human MCF7 cells assessed as reduction in cell viability incubated for 24 hrs by MTT assay
Assay type: functional, cell-based
Settings: MCF7, 24 h
Summary of the method: (§1)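 Cells from ATCC grown in RPMI-1640 with 10% FBS, penicillin 100 unit/ml and streptomycin 100 μg/ml at 37 °C, 5% CO2. Seeded at 1.0 x 10^4 cells/well for 48 h, then exposed to a range of compound concentrations for 24 h. MTT (5 mg/ml) added for 4 h, formazan dissolved in DMSO, A570 read. Viability taken as % of untreated. Duplicate wells, at least three independent IC50 determinations.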

IC50	Structure (SMILES)
14.4 µM	Cc1ccc(-n2c(SCC(=O)Nc3ccc(C(=O)NNC(=O)c4ccccc4O)cc3)nc3ccccc3c2=O)cc1
18.3 µM	Cc1ccc(-n2c(SCC(=O)Nc3ccc(C(=O)NCc4ccccc4)cc3)nc3ccccc3c2=O)cc1
13.5 µM	CC(=O)c1ccc(NC(=O)CSc2nc3ccccc3c(=O)n2-c2ccc(C)cc2)cc1
23 µM	C/C(=N\NC(=O)c1ccccc1Cl)c1ccc(NC(=O)CSc2nc3ccccc3c(=O)n2-c2ccc(C)cc2)cc1
7.1 µM	Cc1ccc(-n2c(SCC(=O)Nc3ccc(S(=O)(=O)Nc4nc(C)cc(C)n4)cc3)nc3ccccc3c2=O)cc1
23.7 µM	CCOC(=O)c1ccc(NC(=O)c2ccc(NC(=O)CSc3nc4ccccc4c(=O)n3-c3ccc(C)cc3)cc2)cc1
28.4 µM	Cc1ccc(NC(=O)c2ccc(NC(=O)CSc3nc4ccccc4c(=O)n3-c3ccc(C)cc3)cc2)cc1
24.9 µM	Cc1ccc(-n2c(SCC(=O)Nc3ccc(C(=O)NC4CCCCC4)cc3)nc3ccccc3c2=O)cc1
15.4 µM	C/C(=N\NC(=O)c1ccccc1O)c1ccc(NC(=O)CSc2nc3ccccc3c(=O)n2-c2ccc(C)cc2)cc1
44 µM	C/C(=N\NC(=O)c1ccc(Cl)cc1)c1ccc(NC(=O)CSc2nc3ccccc3c(=O)n2-c2ccc(C)cc2)cc1
6.79 µM	CC(=O)NS(=O)(=O)c1ccc(NC(=O)CSc2nc3ccccc3c(=O)n2-c2ccc(C)cc2)cc1
40.9 µM	C/C(=N\NC(=O)c1cccc(Cl)c1)c1ccc(NC(=O)CSc2nc3ccccc3c(=O)n2-c2ccc(C)cc2)cc1
26.9 µM	Cc1ccc(-n2c(SCC(=O)Nc3ccc(C(=O)Nc4ccccc4)cc3)nc3ccccc3c2=O)cc1
9.89 µM	C/C(=N\NC(N)=S)c1ccc(NC(=O)CSc2nc3ccccc3c(=O)n2-c2ccc(C)cc2)cc1
35.9 µM	C/C(=N\NC(=O)c1ccccc1)c1ccc(NC(=O)CSc2nc3ccccc3c(=O)n2-c2ccc(C)cc2)cc1
5.99 µM	Cc1ccc(-n2c(SCC(=O)Nc3ccc(C(=O)Nc4ccc(Cl)cc4)cc3)nc3ccccc3c2=O)cc1
16.1 µM	Cc1ccc(-n2c(SCC(=O)Nc3ccc(C(=O)NNc4ccccc4)cc3)nc3ccccc3c2=O)cc1
3.91 µM	C/C(=N\NC(=O)c1cc([N+](=O)[O-])ccc1Cl)c1ccc(NC(=O)CSc2nc3ccccc3c(=O)n2-c2ccc(C)cc2)cc1
30.6 µM	Cc1ccc(-n2c(SCC(=O)Nc3ccc(S(=O)(=O)Nc4ccccn4)cc3)nc3ccccc3c2=O)cc1

Structure (SMILES)	IC50
CNC(=O)c1cc(Oc2ccc(NC(=O)Nc3ccc(Cl)c(C(F)(F)F)c3)cc2)ccn1 [SORAFENIB]	7.21 µM

Test system: MCF7
Test: Potency index, ratio of IC50 of doxorubicin to IC50 of compound for antiproliferative activity against human MCF7 cells assessed as reduction in cell viability incubated for 24 hrs by MTT assay
Assay type: functional
Settings: not given

Structure (SMILES)	Ratio IC50
C/C(=N\NC(=O)c1cc([N+](=O)[O-])ccc1Cl)c1ccc(NC(=O)CSc2nc3ccccc3c(=O)n2-c2ccc(C)cc2)cc1	1.96

Test system: MCF7
Test: Potency index, ratio of IC50 of sorafenib to IC50 of compound for antiproliferative activity against human MCF7 cells assessed as reduction in cell viability incubated for 24 hrs by MTT assay
Assay type: functional
Settings: not given

Structure (SMILES)	Ratio IC50
C/C(=N\NC(=O)c1cc([N+](=O)[O-])ccc1Cl)c1ccc(NC(=O)CSc2nc3ccccc3c(=O)n2-c2ccc(C)cc2)cc1	1.84

Test system: HCT-116
Test: Potency index, ratio of IC50 of doxorubicin to IC50 of compound for antiproliferative activity against human HCT-116 cells assessed as reduction in cell viability incubated for 24 hrs by MTT assay
Assay type: functional
Settings: not given

Structure (SMILES)	Ratio IC50
C/C(=N\NC(=O)c1cc([N+](=O)[O-])ccc1Cl)c1ccc(NC(=O)CSc2nc3ccccc3c(=O)n2-c2ccc(C)cc2)cc1	5.73

Test system: HCT-116
Test: Antiproliferative activity against human HCT-116 cells assessed as reduction in cell viability incubated for 24 hrs by MTT assay
Assay type: functional, cell-based
Settings: HCT-116, 24 h
Summary of the method: as §1

IC50	Structure (SMILES)
10.8 µM	Cc1ccc(-n2c(SCC(=O)Nc3ccc(C(=O)NNC(=O)c4ccccc4O)cc3)nc3ccccc3c2=O)cc1
13.4 µM	Cc1ccc(-n2c(SCC(=O)Nc3ccc(C(=O)NCc4ccccc4)cc3)nc3ccccc3c2=O)cc1
8.27 µM	CC(=O)c1ccc(NC(=O)CSc2nc3ccccc3c(=O)n2-c2ccc(C)cc2)cc1
17.1 µM	C/C(=N\NC(=O)c1ccccc1Cl)c1ccc(NC(=O)CSc2nc3ccccc3c(=O)n2-c2ccc(C)cc2)cc1
5.24 µM	Cc1ccc(-n2c(SCC(=O)Nc3ccc(S(=O)(=O)Nc4nc(C)cc(C)n4)cc3)nc3ccccc3c2=O)cc1
17 µM	CCOC(=O)c1ccc(NC(=O)c2ccc(NC(=O)CSc3nc4ccccc4c(=O)n3-c3ccc(C)cc3)cc2)cc1
17.4 µM	Cc1ccc(NC(=O)c2ccc(NC(=O)CSc3nc4ccccc4c(=O)n3-c3ccc(C)cc3)cc2)cc1
14.1 µM	Cc1ccc(-n2c(SCC(=O)Nc3ccc(C(=O)NC4CCCCC4)cc3)nc3ccccc3c2=O)cc1
12.4 µM	C/C(=N\NC(=O)c1ccccc1O)c1ccc(NC(=O)CSc2nc3ccccc3c(=O)n2-c2ccc(C)cc2)cc1
37.1 µM	C/C(=N\NC(=O)c1ccc(Cl)cc1)c1ccc(NC(=O)CSc2nc3ccccc3c(=O)n2-c2ccc(C)cc2)cc1
6.14 µM	CC(=O)NS(=O)(=O)c1ccc(NC(=O)CSc2nc3ccccc3c(=O)n2-c2ccc(C)cc2)cc1
30.4 µM	C/C(=N\NC(=O)c1cccc(Cl)c1)c1ccc(NC(=O)CSc2nc3ccccc3c(=O)n2-c2ccc(C)cc2)cc1
16.6 µM	Cc1ccc(-n2c(SCC(=O)Nc3ccc(C(=O)Nc4ccccc4)cc3)nc3ccccc3c2=O)cc1
8.32 µM	C/C(=N\NC(N)=S)c1ccc(NC(=O)CSc2nc3ccccc3c(=O)n2-c2ccc(C)cc2)cc1
9.63 µM	COc1cccc2c1C(=O)c1c(O)c3c(c(O)c1C2=O)C[C@@](O)(C(=O)CO)C[C@@H]3O[C@H]1C[C@H](N)[C@H](O)[C@H](C)O1 [DOXORUBICIN]
29 µM	C/C(=N\NC(=O)c1ccccc1)c1ccc(NC(=O)CSc2nc3ccccc3c(=O)n2-c2ccc(C)cc2)cc1
3.67 µM	Cc1ccc(-n2c(SCC(=O)Nc3ccc(C(=O)Nc4ccc(Cl)cc4)cc3)nc3ccccc3c2=O)cc1
9.4 µM	Cc1ccc(-n2c(SCC(=O)Nc3ccc(C(=O)NNc4ccccc4)cc3)nc3ccccc3c2=O)cc1
1.68 µM	C/C(=N\NC(=O)c1cc([N+](=O)[O-])ccc1Cl)c1ccc(NC(=O)CSc2nc3ccccc3c(=O)n2-c2ccc(C)cc2)cc1
24.1 µM	Cc1ccc(-n2c(SCC(=O)Nc3ccc(S(=O)(=O)Nc4ccccn4)cc3)nc3ccccc3c2=O)cc1

Structure (SMILES)	IC50
CNC(=O)c1cc(Oc2ccc(NC(=O)Nc3ccc(Cl)c(C(F)(F)F)c3)cc2)ccn1 [SORAFENIB]	9.4 µM

Target: Vascular endothelial growth factor receptor 2 (Homo sapiens, UniProt P35968)
Sequence (P35968 whole entry): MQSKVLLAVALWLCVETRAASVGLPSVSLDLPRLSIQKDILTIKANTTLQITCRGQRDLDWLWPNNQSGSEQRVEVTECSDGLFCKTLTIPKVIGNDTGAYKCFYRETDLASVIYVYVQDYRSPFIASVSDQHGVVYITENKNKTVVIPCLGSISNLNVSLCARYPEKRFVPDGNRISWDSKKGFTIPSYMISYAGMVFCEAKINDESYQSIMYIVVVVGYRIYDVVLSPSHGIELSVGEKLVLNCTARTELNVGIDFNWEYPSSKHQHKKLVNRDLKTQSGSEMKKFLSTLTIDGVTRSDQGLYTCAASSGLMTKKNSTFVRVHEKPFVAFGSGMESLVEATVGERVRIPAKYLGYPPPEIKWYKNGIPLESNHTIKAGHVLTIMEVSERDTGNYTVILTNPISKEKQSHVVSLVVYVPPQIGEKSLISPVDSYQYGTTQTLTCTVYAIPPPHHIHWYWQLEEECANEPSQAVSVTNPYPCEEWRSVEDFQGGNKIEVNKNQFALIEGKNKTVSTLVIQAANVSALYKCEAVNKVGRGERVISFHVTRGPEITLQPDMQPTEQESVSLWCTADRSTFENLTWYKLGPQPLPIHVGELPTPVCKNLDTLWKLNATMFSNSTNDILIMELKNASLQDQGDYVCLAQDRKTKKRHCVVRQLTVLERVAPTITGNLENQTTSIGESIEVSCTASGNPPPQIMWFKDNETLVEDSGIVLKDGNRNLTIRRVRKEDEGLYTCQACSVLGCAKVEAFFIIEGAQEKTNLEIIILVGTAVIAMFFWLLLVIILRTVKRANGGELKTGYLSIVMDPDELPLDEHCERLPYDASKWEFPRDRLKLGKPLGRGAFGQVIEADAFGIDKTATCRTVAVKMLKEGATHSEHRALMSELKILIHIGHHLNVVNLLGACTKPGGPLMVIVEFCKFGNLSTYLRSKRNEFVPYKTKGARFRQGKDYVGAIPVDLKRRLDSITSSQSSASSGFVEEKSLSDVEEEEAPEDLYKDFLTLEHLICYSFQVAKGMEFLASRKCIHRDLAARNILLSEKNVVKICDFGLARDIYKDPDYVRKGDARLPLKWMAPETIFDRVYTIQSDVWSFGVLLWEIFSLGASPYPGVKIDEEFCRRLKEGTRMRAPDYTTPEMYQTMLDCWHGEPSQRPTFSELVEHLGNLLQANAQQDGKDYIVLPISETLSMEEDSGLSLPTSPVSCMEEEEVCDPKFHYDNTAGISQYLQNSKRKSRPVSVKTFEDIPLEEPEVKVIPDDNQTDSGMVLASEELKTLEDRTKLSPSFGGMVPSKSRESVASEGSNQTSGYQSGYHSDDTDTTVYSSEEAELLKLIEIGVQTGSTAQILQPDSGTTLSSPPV
Settings: not given

IC50	Structure (SMILES)
1.07 µM	Cc1ccc(-n2c(SCC(=O)Nc3ccc(C(=O)NNC(=O)c4ccccc4O)cc3)nc3ccccc3c2=O)cc1
1.4 µM	Cc1ccc(-n2c(SCC(=O)Nc3ccc(C(=O)NCc4ccccc4)cc3)nc3ccccc3c2=O)cc1
1.78 µM	CC(=O)c1ccc(NC(=O)CSc2nc3ccccc3c(=O)n2-c2ccc(C)cc2)cc1
0.707 µM	Cc1ccc(-n2c(SCC(=O)Nc3ccc(S(=O)(=O)Nc4nc(C)cc(C)n4)cc3)nc3ccccc3c2=O)cc1
1.06 µM	C/C(=N\NC(=O)c1ccccc1O)c1ccc(NC(=O)CSc2nc3ccccc3c(=O)n2-c2ccc(C)cc2)cc1
0.721 µM	CC(=O)NS(=O)(=O)c1ccc(NC(=O)CSc2nc3ccccc3c(=O)n2-c2ccc(C)cc2)cc1
1.37 µM	Cc1ccc(-n2c(SCC(=O)Nc3ccc(C(=O)Nc4ccccc4)cc3)nc3ccccc3c2=O)cc1
1 µM	C/C(=N\NC(N)=S)c1ccc(NC(=O)CSc2nc3ccccc3c(=O)n2-c2ccc(C)cc2)cc1
0.685 µM	Cc1ccc(-n2c(SCC(=O)Nc3ccc(C(=O)Nc4ccc(Cl)cc4)cc3)nc3ccccc3c2=O)cc1
1.21 µM	Cc1ccc(-n2c(SCC(=O)Nc3ccc(C(=O)NNc4ccccc4)cc3)nc3ccccc3c2=O)cc1
0.452 µM	C/C(=N\NC(=O)c1cc([N+](=O)[O-])ccc1Cl)c1ccc(NC(=O)CSc2nc3ccccc3c(=O)n2-c2ccc(C)cc2)cc1

Test system: HepG2
Test: Potency index, ratio of IC50 of doxorubicin to IC50 of compound for antiproliferative activity against human HepG2 cells assessed as reduction in cell viability incubated for 24 hrs by MTT assay
Assay type: functional
Settings: not given

Structure (SMILES)	Ratio IC50
C/C(=N\NC(=O)c1cc([N+](=O)[O-])ccc1Cl)c1ccc(NC(=O)CSc2nc3ccccc3c(=O)n2-c2ccc(C)cc2)cc1	4.39

Test system: HepG2
Test: Antiproliferative activity against human HepG2 cells assessed as reduction in cell viability incubated for 24 hrs by MTT assay
Assay type: functional, cell-based
Settings: HepG2, 24 h
Summary of the method: as §1

IC50	Structure (SMILES)
11.7 µM	Cc1ccc(-n2c(SCC(=O)Nc3ccc(C(=O)NNC(=O)c4ccccc4O)cc3)nc3ccccc3c2=O)cc1
17.4 µM	Cc1ccc(-n2c(SCC(=O)Nc3ccc(C(=O)NCc4ccccc4)cc3)nc3ccccc3c2=O)cc1
12.3 µM	CC(=O)c1ccc(NC(=O)CSc2nc3ccccc3c(=O)n2-c2ccc(C)cc2)cc1
22.6 µM	C/C(=N\NC(=O)c1ccccc1Cl)c1ccc(NC(=O)CSc2nc3ccccc3c(=O)n2-c2ccc(C)cc2)cc1
6.76 µM	Cc1ccc(-n2c(SCC(=O)Nc3ccc(S(=O)(=O)Nc4nc(C)cc(C)n4)cc3)nc3ccccc3c2=O)cc1
21.5 µM	CCOC(=O)c1ccc(NC(=O)c2ccc(NC(=O)CSc3nc4ccccc4c(=O)n3-c3ccc(C)cc3)cc2)cc1
19 µM	Cc1ccc(NC(=O)c2ccc(NC(=O)CSc3nc4ccccc4c(=O)n3-c3ccc(C)cc3)cc2)cc1
16.5 µM	Cc1ccc(-n2c(SCC(=O)Nc3ccc(C(=O)NC4CCCCC4)cc3)nc3ccccc3c2=O)cc1
11.9 µM	C/C(=N\NC(=O)c1ccccc1O)c1ccc(NC(=O)CSc2nc3ccccc3c(=O)n2-c2ccc(C)cc2)cc1
41.6 µM	C/C(=N\NC(=O)c1ccc(Cl)cc1)c1ccc(NC(=O)CSc2nc3ccccc3c(=O)n2-c2ccc(C)cc2)cc1
4.19 µM	CC(=O)NS(=O)(=O)c1ccc(NC(=O)CSc2nc3ccccc3c(=O)n2-c2ccc(C)cc2)cc1
33.8 µM	C/C(=N\NC(=O)c1cccc(Cl)c1)c1ccc(NC(=O)CSc2nc3ccccc3c(=O)n2-c2ccc(C)cc2)cc1
21.8 µM	Cc1ccc(-n2c(SCC(=O)Nc3ccc(C(=O)Nc4ccccc4)cc3)nc3ccccc3c2=O)cc1
8.38 µM	C/C(=N\NC(N)=S)c1ccc(NC(=O)CSc2nc3ccccc3c(=O)n2-c2ccc(C)cc2)cc1
30.5 µM	C/C(=N\NC(=O)c1ccccc1)c1ccc(NC(=O)CSc2nc3ccccc3c(=O)n2-c2ccc(C)cc2)cc1
4.12 µM	Cc1ccc(-n2c(SCC(=O)Nc3ccc(C(=O)Nc4ccc(Cl)cc4)cc3)nc3ccccc3c2=O)cc1
12.1 µM	Cc1ccc(-n2c(SCC(=O)Nc3ccc(C(=O)NNc4ccccc4)cc3)nc3ccccc3c2=O)cc1
1.88 µM	C/C(=N\NC(=O)c1cc([N+](=O)[O-])ccc1Cl)c1ccc(NC(=O)CSc2nc3ccccc3c(=O)n2-c2ccc(C)cc2)cc1
30 µM	Cc1ccc(-n2c(SCC(=O)Nc3ccc(S(=O)(=O)Nc4ccccn4)cc3)nc3ccccc3c2=O)cc1

Structure (SMILES)	IC50
CNC(=O)c1cc(Oc2ccc(NC(=O)Nc3ccc(Cl)c(C(F)(F)F)c3)cc2)ccn1 [SORAFENIB]	7.31 µM
